Results as given in ChEMBL document CHEMBL4312005, “Optimization of pyrrolizine-based Schiff bases with 4-thiazolidinone motif: Design, synthesis and investigation of cytotoxicity and anti-inflammatory potency” (Eur J Med Chem, 2020).

Experiments:
HT-29 = experiment: Antiproliferative activity against human HT-29 cells assessed as reduction in cell growth incubated for 72 hrs by MTT assay; type: functional, cell-based; details: HT-29, 72 h
Outline: (§1)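 MTT assay on MCF-7, A2780, HT29 and normal MRC5 fibroblast lines (ATCC) grown in DMEM with 10% FBS. Cells exposed to compounds for 72 h, then reduced MTT read at 570 nm.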

MRC5 = experiment: Cytotoxicity against human MRC5 cells assessed as reduction in cell growth incubated for 72 hrs by MTT assay; type: cell-based; details: MRC5, 72 h; outline: as §1
[1] = target: Prostaglandin G/H synthase 1 (Homo sapiens, UniProt P23219); experiment: Inhibition of human COX1 using arachidonic acid as substrate incubated for 2 mins by ELISA method
Chain of Prostaglandin G/H synthase 1 (P23219 whole entry): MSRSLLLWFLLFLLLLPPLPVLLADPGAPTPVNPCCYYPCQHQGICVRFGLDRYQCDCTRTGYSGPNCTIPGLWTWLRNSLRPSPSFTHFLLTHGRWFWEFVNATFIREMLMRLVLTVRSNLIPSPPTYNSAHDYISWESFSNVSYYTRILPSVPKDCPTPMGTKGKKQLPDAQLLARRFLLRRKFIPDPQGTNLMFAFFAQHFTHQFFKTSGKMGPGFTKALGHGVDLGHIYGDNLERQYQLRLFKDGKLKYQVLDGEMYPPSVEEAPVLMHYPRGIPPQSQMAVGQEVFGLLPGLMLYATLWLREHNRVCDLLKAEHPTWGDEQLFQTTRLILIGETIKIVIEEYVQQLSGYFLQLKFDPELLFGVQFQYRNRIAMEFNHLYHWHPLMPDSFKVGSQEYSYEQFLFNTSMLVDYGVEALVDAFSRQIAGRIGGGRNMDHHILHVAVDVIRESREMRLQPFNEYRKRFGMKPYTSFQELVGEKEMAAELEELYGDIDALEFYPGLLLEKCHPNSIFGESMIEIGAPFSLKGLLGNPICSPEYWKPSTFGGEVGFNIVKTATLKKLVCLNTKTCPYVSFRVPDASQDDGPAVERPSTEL

[2] = target: AMP-activated protein kinase (AMPK) alpha-1/beta-1/gamma-1 (Homo sapiens) (UniProt P54619+Q9Y478+Q13131); experiment: Inhibition of recombinant human C-terminal His-tagged full length AMPK alpha1/beta1/gamma1 expressed in baculovirus infected Sf9 insect cells assessed as enzyme activity incubated for 15 mins by [gamma-33]ATP based scintillation counting method relative to control; set-up: scale not given: the % may be the effect or the level left
Chain of AMP-activated protein kinase (AMPK) alpha-1/beta-1/gamma-1 (Homo sapiens) (P54619 whole entry): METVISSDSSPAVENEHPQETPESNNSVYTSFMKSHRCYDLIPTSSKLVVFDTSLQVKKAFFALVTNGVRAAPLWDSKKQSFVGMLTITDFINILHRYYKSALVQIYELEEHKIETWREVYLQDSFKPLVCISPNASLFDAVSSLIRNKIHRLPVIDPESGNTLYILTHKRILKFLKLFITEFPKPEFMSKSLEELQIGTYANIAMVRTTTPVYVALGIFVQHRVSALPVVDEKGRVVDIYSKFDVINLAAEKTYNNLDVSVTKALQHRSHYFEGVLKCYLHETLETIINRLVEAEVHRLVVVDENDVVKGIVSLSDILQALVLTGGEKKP
Chain of AMP-activated protein kinase (AMPK) alpha-1/beta-1/gamma-1 (Homo sapiens) (Q13131 whole entry partner): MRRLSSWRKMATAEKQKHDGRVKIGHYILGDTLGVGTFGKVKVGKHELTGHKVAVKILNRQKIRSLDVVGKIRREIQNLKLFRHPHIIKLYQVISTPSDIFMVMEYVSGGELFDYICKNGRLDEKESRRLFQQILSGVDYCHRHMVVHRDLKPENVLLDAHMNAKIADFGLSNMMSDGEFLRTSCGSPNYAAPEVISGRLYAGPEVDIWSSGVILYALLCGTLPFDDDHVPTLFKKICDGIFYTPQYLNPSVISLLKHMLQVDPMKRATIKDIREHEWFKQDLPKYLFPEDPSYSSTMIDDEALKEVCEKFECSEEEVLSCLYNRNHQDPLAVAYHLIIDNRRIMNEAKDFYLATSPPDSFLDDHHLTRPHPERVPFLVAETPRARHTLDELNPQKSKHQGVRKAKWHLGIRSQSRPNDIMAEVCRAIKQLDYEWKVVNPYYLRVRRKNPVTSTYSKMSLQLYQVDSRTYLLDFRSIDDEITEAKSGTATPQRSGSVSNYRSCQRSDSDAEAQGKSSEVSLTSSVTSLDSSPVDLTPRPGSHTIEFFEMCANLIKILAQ
Chain of AMP-activated protein kinase (AMPK) alpha-1/beta-1/gamma-1 (Homo sapiens) (Q9Y478 2-270 partner limits assumed): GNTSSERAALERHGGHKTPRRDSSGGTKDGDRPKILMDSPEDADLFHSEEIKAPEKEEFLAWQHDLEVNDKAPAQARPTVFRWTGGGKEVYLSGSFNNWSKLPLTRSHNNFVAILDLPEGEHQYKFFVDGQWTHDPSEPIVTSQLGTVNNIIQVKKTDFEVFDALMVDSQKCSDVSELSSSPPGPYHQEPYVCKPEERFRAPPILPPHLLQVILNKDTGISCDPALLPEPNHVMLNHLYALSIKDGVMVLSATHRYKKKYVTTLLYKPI

[3] = target: Tyrosine-protein kinase Blk (Homo sapiens) (UniProt P51451); experiment: Inhibition of recombinant human N-terminal GST-tagged full length BLK expressed in baculovirus infected Sf9 insect cells assessed as enzyme activity incubated for 15 mins by [gamma-33]ATP based scintillation counting method relative to control; set-up: scale not given: the % may be the effect or the level left
Chain of Tyrosine-protein kinase Blk (Homo sapiens) (P51451 2-505 limits assumed): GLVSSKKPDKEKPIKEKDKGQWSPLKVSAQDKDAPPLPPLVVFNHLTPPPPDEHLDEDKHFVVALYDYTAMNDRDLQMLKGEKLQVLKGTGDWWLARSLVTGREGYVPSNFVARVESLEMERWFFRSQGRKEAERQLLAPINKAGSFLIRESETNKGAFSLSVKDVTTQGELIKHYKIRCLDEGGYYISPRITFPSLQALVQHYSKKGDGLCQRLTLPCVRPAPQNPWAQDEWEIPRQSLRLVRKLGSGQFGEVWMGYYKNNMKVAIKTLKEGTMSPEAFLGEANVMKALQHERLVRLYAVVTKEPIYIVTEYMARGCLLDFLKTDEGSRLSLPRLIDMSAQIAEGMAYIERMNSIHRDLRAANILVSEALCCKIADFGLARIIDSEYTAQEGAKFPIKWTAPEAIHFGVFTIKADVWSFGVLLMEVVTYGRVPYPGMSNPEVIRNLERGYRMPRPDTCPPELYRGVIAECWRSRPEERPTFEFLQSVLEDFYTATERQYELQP

[4] = target: T1, Ephrin type-A receptor 1 (Homo sapiens) (UniProt P21709); experiment: Inhibition of recombinant human N-terminal GST-tagged EPHA1 (569 to end residues) expressed in baculovirus infected Sf9 insect cells assessed as enzyme activity incubated for 15 mins by [gamma-33]ATP based scintillation counting method relative to control; set-up: scale not given: the % may be the effect or the level left
T1 sequence (whole entry): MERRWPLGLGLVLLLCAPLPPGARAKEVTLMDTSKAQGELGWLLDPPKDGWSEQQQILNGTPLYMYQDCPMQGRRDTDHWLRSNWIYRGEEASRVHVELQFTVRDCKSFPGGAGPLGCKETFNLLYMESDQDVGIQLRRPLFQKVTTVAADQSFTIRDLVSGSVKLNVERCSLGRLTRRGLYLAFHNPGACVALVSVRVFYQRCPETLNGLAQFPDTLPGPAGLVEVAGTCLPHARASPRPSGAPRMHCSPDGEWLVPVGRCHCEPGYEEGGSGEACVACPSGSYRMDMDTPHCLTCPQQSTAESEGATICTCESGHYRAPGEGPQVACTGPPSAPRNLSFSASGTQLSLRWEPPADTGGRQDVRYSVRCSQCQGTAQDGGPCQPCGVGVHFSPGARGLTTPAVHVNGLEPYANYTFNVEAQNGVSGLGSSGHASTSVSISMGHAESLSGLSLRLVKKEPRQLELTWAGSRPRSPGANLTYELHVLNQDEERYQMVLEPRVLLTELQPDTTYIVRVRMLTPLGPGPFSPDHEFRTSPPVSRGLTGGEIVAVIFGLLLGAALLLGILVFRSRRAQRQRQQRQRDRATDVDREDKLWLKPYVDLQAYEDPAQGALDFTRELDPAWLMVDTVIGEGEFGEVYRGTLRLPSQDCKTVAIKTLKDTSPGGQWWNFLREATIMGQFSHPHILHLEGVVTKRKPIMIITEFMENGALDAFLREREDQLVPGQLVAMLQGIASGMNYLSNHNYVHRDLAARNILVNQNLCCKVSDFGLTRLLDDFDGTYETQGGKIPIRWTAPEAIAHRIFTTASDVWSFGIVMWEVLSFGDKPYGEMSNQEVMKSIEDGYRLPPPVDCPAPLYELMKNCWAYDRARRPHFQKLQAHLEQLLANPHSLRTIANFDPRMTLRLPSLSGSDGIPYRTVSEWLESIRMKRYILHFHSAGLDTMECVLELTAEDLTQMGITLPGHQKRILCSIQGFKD

[5] = target: Vascular endothelial growth factor receptor 1 (Homo sapiens) (UniProt P17948); experiment: Inhibition of recombinant human N-terminal GST-tagged FLT1 (784 to end residues) expressed in baculovirus infected Sf9 insect cells assessed as enzyme activity incubated for 15 mins by [gamma-33]ATP based scintillation counting method relative to control; set-up: scale not given: the % may be the effect or the level left
Chain of Vascular endothelial growth factor receptor 1 (Homo sapiens) (P17948 whole entry): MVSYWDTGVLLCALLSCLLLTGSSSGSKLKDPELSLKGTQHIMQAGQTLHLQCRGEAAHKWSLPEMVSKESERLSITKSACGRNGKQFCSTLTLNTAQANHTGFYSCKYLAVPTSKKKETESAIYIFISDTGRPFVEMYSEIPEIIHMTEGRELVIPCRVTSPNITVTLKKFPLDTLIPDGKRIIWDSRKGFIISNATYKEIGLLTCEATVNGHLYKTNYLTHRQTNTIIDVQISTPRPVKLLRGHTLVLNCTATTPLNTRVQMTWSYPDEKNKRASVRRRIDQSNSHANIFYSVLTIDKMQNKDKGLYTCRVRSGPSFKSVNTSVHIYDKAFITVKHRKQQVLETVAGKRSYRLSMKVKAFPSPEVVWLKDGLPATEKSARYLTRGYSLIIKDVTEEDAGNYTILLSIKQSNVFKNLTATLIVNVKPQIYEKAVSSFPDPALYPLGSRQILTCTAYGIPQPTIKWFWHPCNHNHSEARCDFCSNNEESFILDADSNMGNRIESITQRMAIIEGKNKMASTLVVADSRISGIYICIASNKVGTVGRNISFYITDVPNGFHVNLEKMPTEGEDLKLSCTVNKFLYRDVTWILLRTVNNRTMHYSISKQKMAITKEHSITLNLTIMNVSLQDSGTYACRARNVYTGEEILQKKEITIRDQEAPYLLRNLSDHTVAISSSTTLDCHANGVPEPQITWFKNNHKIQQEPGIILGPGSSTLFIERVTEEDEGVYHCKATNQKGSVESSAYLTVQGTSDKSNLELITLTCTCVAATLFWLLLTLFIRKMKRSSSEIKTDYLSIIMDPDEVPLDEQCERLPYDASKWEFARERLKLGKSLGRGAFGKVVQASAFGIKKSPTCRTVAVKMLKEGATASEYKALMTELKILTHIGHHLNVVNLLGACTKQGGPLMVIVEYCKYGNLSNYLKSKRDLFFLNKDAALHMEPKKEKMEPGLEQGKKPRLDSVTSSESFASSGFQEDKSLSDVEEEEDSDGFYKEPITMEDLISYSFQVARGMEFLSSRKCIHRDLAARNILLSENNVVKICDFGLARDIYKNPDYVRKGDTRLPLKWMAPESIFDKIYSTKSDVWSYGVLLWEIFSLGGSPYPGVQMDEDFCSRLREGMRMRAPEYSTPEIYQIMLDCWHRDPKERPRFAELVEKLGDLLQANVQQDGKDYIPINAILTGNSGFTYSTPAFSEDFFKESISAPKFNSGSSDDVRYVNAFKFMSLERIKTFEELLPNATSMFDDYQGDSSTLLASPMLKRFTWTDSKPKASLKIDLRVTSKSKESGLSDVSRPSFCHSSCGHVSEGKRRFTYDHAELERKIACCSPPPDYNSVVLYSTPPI

[6] = target: Glycogen synthase kinase-3 alpha (Homo sapiens) (UniProt P49840); experiment: Inhibition of recombinant human N-terminal GST-tagged full length GSK3alpha expressed in baculovirus infected Sf9 insect cells assessed as enzyme activity incubated for 15 mins by [gamma-33]ATP based scintillation counting method relative to control; set-up: scale not given: the % may be the effect or the level left
Chain of Glycogen synthase kinase-3 alpha (Homo sapiens) (P49840 2-483 limits assumed): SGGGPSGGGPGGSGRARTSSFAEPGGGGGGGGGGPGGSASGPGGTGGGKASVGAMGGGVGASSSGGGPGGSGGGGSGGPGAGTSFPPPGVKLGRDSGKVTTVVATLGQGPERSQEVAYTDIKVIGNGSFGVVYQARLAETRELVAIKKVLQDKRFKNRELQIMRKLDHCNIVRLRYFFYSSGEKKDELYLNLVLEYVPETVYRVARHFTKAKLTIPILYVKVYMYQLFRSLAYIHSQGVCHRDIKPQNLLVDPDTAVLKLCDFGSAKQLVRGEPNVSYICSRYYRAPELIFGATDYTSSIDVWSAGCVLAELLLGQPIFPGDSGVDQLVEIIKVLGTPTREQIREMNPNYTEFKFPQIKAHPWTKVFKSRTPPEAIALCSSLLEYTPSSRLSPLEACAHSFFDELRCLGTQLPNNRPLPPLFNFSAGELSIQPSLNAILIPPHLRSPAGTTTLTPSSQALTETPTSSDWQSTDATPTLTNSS

[7] = target: T2, 3-phosphoinositide-dependent protein kinase 1 (Homo sapiens) (UniProt O15530); experiment: Inhibition of recombinant human N-terminal His-tagged full length PDK1 expressed in baculovirus infected Sf9 insect cells assessed as enzyme activity incubated for 15 mins by [gamma-33]ATP based scintillation counting method relative to control; set-up: scale not given: the % may be the effect or the level left
T2 sequence (whole entry): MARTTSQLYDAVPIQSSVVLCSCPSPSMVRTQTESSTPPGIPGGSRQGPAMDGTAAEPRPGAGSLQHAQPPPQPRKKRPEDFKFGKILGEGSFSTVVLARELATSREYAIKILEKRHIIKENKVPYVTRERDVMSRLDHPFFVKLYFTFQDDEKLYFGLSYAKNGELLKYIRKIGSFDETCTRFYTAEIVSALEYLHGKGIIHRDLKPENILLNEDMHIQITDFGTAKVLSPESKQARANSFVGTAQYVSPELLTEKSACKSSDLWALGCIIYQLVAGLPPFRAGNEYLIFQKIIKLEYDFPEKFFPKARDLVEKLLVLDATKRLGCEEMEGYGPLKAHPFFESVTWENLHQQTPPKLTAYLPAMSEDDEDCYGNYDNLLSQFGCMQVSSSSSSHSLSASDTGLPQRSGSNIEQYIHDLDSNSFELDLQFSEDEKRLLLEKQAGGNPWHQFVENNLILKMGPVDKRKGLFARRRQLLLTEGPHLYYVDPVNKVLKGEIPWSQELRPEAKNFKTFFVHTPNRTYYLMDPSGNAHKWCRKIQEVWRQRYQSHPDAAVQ

[8] = target: Cyclin-dependent kinase 2 (Homo sapiens, UniProt P24941); experiment: Inhibition of CDK2 (unknown origin) incubated for 40 mins by ADP-glo assay

IC50 (HT-29)	IC50 [1]	Activity [2]	Activity [3]	Activity [4]	Activity [5]	Activity [6]	Activity [7]	IC50 [8]	Compound	IC50 (MRC5)
670 nM	> 100000 nM	12%	7%	25%	1%	-3%	28%	1270 nM	CC(C)C/C=N/c1c(C#N)c2n(c1C(=O)Nc1ccc(Br)cc1)CCC2	25800 nM
600 nM	43700 nM	2%	26%	4%	32%	-12%	-11%	630 nM	CCC1SCC(=O)N1c1c(C#N)c2n(c1C(=O)Nc1ccccc1)CCC2 (stereo unspecified)	630 nM
200 nM	> 100000 nM	-4%	-32%	-5%	18%	-24%	-15%	580 nM	CC/C=N/c1c(C#N)c2n(c1C(=O)Nc1ccccc1)CCC2	3170 nM
		18%	-3%	22%	-10%	-1%	34%		Cc1ccc(NC(=O)c2ccc(CN3CCN(C)CC3)cc2)cc1Nc1nccc(-c2cccnc2)n1	
